One data set has as its system GRPR in PC-3 cells. Put plainly: Blocking study in PC-3 cells with parent peptide 3. Type of data set: cell-based. The conditions noted are these: 0.5 μM 7, 1 h, 37 °C; 10-fold molar excess of 3.
The subject of the next data set is PC-3 cells. The experiment in a line: Confocal fluorescence microscopy of PC-3 cells. The data set is classed as cell-based. The note with it: 0.5 μM, 1 h, 37 °C. Summed up: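 PC-3 cells, with native GRPR, were detached with trypsin-free dissociation buffer and seeded at 50 000 cells/well on coverslips. They were cultured overnight in F-12K/10% FBS at 37 °C, 5% CO2. Test compound at 0.5 μM was added in serum-free F-12K for 1 h at 37 °C, alone or with a 10-fold molar excess of the unlabelled parent peptide as blocker. Cells were PBS-washed three times, fixed in 4% paraformaldehyde and mounted with DAPI. Confocal settings: ex 559 nm, em 605–705 nm.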

A further data set in a line: Photophysical properties. Type of data set: physicochemical. The note with it: in DMSO; for λabs (absorption maximum): UV-Vis spectrophotometer; for ΦF (fluorescence quantum yield): comparative method, [Ru(bpy)3][PF6]2 as relative standard. Summed up: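 Measurements were made in DMSO. UV-Vis absorption and excitation/emission spectra were recorded. Molar extinction coefficient was taken from the slope of absorbance versus concentration over seven solutions of known concentration. Fluorescence quantum yield was determined by the comparative method against the [Ru(bpy)3][PF6]2 standard.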

The target in another data set is GRPR (Homo sapiens, UniProt P30550). Put plainly: Radioligand competitive binding assay, GRPR. The procedure, abridged: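 Whole-cell competition binding used PC-3 cells (500 000/vial) grown in F-12K/10% FBS, with [125I]Tyr4-bombesin as radioligand. Test peptide was run at 10−12 to 10−6 M, shaking at 550 rpm for 1 h at 37 °C. Cells were centrifuged, the pellet washed with 50 mM Tris pH 7.4, and bound activity gamma-counted. IC50 came from nonlinear regression; assays were run in triplicate.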

Data set [1] deals with OVCAR-8 cells stably transfected with GHSR-1a. Put plainly: Confocal fluorescence microscopy of OVCAR-8 cells transfected with GHSR-1a. The data set is classed as cell-based. The conditions noted are these: 0.1 μM, 1 h, 37 °C. The procedure, abridged:
(§1)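 OVCAR-8 cells, either stably transfected with GHSR-1a or parental, were detached with trypsin-free dissociation buffer and seeded at 50 000 cells/well on coverslips. They were cultured overnight in RPMI/10% FBS at 37 °C, 5% CO2. Test compound at 0.1 μM was added in serum-free RPMI for 1 h at 37 °C. Cells were washed three times with PBS, fixed in 4% paraformaldehyde and mounted with DAPI. Confocal settings: ex 559 nm, em 598–698 nm; 40× and 60× objectives.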

A further data set concerns the target GHSR-1a (Homo sapiens, UniProt Q92847). The experiment in a line: Radioligand competitive binding assay, GHSR-1a. Summed up: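 Competition binding used membranes from HEK293 cells transiently transfected with GHSR-1a (50 000 cells/tube) and human [125I]-ghrelin(1–28) (15 000 cpm/tube). Test peptide was run at 10−11 to 10−5 M, with incubation for 20 min at 550 rpm. Unbound radioligand was removed and bound activity gamma-counted. Human ghrelin(1–28) served as reference. IC50 came from nonlinear regression; assays were run in triplicate.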

Another data set has as its system parental OVCAR-8 cells. Put plainly: Confocal fluorescence microscopy of parental OVCAR-8 cells. Type of data set: cell-based. The note with it: low expression of GHSR-1a. Summed up:
as §1

“Also recorded” adds a separate entry of the source. Starred links: 1 amine or outer side, 2 acyl side, 3 side chain; linkers in the order of their positions; H or OH if unused. Non-standard residues stand in square brackets, D forms with d. Residues, ends and D or L forms follow the SMILES beside them. *: point of attachment. X2 = COc1ccc([N+]2=NC(C#N)=NN(c3ccc(-c4cn(CCCC[C@H](N[*:1])C(=O)[*:2])nn4)cc3)[B-]2(F)F)cc1; Octanoyl = CCCCCCCC(=O)*; Dap = NC[C@H](N)C(=O)O

As usually defined, the IC50 is the concentration that inhibits the measured activity by half. High values mean a need for much substance, low ones inhibition by little substance.

Chain of GHSR-1a (Q92847 whole entry): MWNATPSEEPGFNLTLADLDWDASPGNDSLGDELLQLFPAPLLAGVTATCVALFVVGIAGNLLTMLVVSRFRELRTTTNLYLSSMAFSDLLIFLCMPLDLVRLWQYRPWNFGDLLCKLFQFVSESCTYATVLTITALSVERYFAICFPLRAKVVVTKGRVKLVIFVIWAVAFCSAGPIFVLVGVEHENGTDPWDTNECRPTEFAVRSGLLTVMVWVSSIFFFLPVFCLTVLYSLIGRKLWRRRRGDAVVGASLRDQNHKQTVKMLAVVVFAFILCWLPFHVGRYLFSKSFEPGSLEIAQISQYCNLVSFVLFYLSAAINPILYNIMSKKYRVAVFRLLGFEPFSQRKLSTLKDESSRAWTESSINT
Chain of GRPR (P30550 whole entry): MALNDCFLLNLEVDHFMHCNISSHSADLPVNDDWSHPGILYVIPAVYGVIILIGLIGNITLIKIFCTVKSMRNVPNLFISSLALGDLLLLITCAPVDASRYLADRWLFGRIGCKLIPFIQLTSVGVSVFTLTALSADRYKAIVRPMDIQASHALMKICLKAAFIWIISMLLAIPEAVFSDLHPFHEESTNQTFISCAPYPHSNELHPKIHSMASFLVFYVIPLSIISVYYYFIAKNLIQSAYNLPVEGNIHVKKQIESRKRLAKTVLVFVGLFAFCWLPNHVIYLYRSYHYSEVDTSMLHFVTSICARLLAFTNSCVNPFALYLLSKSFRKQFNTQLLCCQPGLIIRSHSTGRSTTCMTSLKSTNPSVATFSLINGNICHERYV

Take `CCCC[C@H](NC(=O)[C@H](Cc1ccccc1)NC(=O)[C@H](Cc1c[nH]cn1)NC(=O)CCNC(=O)[C@@H](NC(=O)[C@H](C)NC(=O)[C@H](Cc1c[nH]c2ccccc12)NC(=O)[C@H](CCC(N)=O)NC(=O)[C@@H](Cc1ccccc1)NC(=O)COCC(=O)NCCOCCOCCOCCOCCOCCOCCOCCOCCn1cc(-c2ccc([N+]3=NC(C#N)=NN(c4ccc(OC)cc4)[B-]3(F)F)cc2)nn1)C(C)C)C(N)=O` [Compound 7] (HELM PEPTIDE1{[COc1ccc(N2N=C(C#N)N=[N+](c3ccc(-c4cn(CCOCCOCCOCCOCCOCCOCCOCCOCCNC(=O)COCC(=O)[*:2])nn4)cc3)[B-]2(F)F)cc1].[dF].Q.W.A.V.[bAla].H.F.[Nle].[am]}$$$$V2.0): the “displacement by parent peptide 3” value with GRPR in PC-3 cells was “displacement of 7 by 10-fold molar excess of 3”. The “specific binding for GRPR by confocal fluorescence microscopy” value with PC-3 cells is given as “analogue 7 for GRPR was demonstrated; also recorded: specific binding of analogue 7 to GRPR”. Besides, in the data set “Photophysical properties”, the “λem (emission maximum)” value was 690 nm, the “λabs (absorption maximum)” value is recorded as 555 nm and the “ΦF (fluorescence quantum yield)” value is 12%. Also, the “ε (molar extinction coefficient)” value in the data set “Photophysical properties” (slope of absorbance against concentration, seven solutions) is recorded as 31 900 M^−1 cm^−1. For the same molecule, the IC50 on GRPR came to 16.3 nM. Moreover, the “receptor affinity relative to parent peptide (in words)” value on GRPR (vs parent peptide 3, GRPR) was “decrease in receptor affinity”.

Take `CCCCCCCC(=O)NC[C@H](NC(=O)[C@H](CO)NC(=O)CN)C(=O)N[C@@H](Cc1ccccc1)C(=O)N[C@@H](CC(C)C)C(=O)N[C@@H](CO)C(=O)N1CCC[C@H]1C(=O)N[C@H](C(=O)N[C@@H](CCCCn1cc(-c2ccc(N3N=C(C#N)N=[N+](c4ccc(OC)cc4)[B-]3(F)F)cc2)nn1)C(N)=O)[C@@H](C)O` [Compound 5, [Dpr(octanoyl)^3,Thr^8,Lys(triazole-formazanate)^9]ghrelin(1–9)] (H-GS[Dap](Octanoyl)FLSPT[X2]-NH2; N-terminus assumed): in data set [1], the “specific binding for GHSR-1a by confocal fluorescence microscopy” value is listed as “specific binding of 5 for GHSR-1a”. Besides, in “Photophysical properties”, the “λem (emission maximum)” value stood at 688 nm, the “λabs (absorption maximum)” value was determined as 560 nm and the “ΦF (fluorescence quantum yield)” value was 21%. On GHSR-1a, this molecule registered an IC50 of 89 nM. On GHSR-1a (vs parent peptide 2, GHSR-1a), the “receptor affinity relative to parent peptide (in words)” value is listed as “decrease in receptor affinity”. The “cellular uptake (red emission)” value in the data set with parental OVCAR-8 cells is recorded as “minimal uptake of 5”.

The values above are taken from article PMC9053952 (RSC Advances, 2020).
